From ChEMBL document CHEMBL1140227, “Histone deacetylase inhibitors through click chemistry” (J Med Chem, 2008)

Tests used:
Assay type in all cases: functional
PC-3 = assay: Growth inhibition of human PC3 cells at 10 uM relative to control; details: values are per cent of control
In short: (§1)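 Single-dose preliminary screen in the NCI human cancer cell line panel, run by the NIH. Percent inhibition of cell line growth was calculated by comparison with untreated samples.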

NCI-H322M = assay: Growth inhibition of human NCI-H322M cells at 10 uM relative to control; details: values are per cent of control; in short: as §1
HCT-116 = assay: Growth inhibition of human HCT116 cells at 10 uM relative to control; details: values are per cent of control; in short: as §1
NCI-H23 = assay: Growth inhibition of human NCI-H23 cells at 10 uM relative to control; details: values are per cent of control; in short: as §1
COLO 205 = assay: Growth inhibition of human COLO205 cells at 10 uM relative to control; details: values are per cent of control; in short: as §1
cells [1] = details: Homo sapiens, Cancer cell lines
U-251 = assay: Growth inhibition of human U251 cells at 10 uM relative to control; details: values are per cent of control
In short: (§2)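 Single-dose NCI human tumour cell line screen, run by the NIH. Percent inhibition of cell line growth was calculated by comparison with untreated samples.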

TK-10 [2] = assay: Growth inhibition of human TK10 cells
In short: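 NCI five-dose screen, run by the NIH. Each drug was tested at five concentrations alongside a control, using two microtiter plates per cell line. SAHA was included as the standard.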

SN12C = assay: Growth inhibition of human SN12C cells at 10 uM relative to control; details: values are per cent of control; in short: as §1
HT-29 = assay: Growth inhibition of human HT-29 cells at 10 uM relative to control; details: values are per cent of control; in short: as §1
OVCAR-4 = assay: Growth inhibition of human OVCAR4 cells at 10 uM relative to control; details: values are per cent of control; in short: as §1
EKVX = assay: Growth inhibition of human EKVX cells at 10 uM relative to control; details: values are per cent of control; in short: as §1
TK-10 [3] = assay: Growth inhibition of human TK10 cells at 10 uM relative to control; details: values are per cent of control; in short: as §2
M14 = assay: Growth inhibition of human M14 cells at 10 uM relative to control; details: values are per cent of control; in short: as §1
HOP-62 = assay: Growth inhibition of human HOP62 cells at 10 uM relative to control; details: values are per cent of control; in short: as §1
SK-MEL-5 = assay: Growth inhibition of human SK-MEL-5 cells at 10 uM relative to control; details: values are per cent of control; in short: as §1
A498 = assay: Growth inhibition of human A498 cells at 10 uM relative to control; details: values are per cent of control; in short: as §1
IGROV-1 = assay: Growth inhibition of human IGROV1 cells at 10 uM relative to control; details: values are per cent of control; in short: as §1
NCI/ADR-RES = assay: Growth inhibition of human NCI/ADR-RES cells at 10 uM relative to control; details: values are per cent of control; in short: as §1
cells [4] = details: Homo sapiens, Cancer cell lines; remark: listed apart in the source
HL-60(TB) = assay: Growth inhibition of human HL-60(TB) cells at 10 uM relative to control; details: read-out: INH
In short: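 Single-dose cell line screen run by the NCI (NIH) in its human cancer cell line panel, which includes the leukemia line HL-60(TB). Percent growth inhibition was calculated by comparison with untreated samples.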

KM12 = assay: Growth inhibition of human KM12 cells at 10 uM relative to control; details: values are per cent of control; in short: as §1
Malme-3M = assay: Growth inhibition of human MALME-3M cells at 10 uM relative to control; details: values are per cent of control; in short: as §1
MCF7 = assay: Growth inhibition of human MCF7 cells at 10 uM relative to control; details: values are per cent of control; in short: as §1
SF-268 = assay: Growth inhibition of human SF268 cells at 10 uM relative to control; details: values are per cent of control; in short: as §1
CAKI-1 = assay: Growth inhibition of human Caki1 cells at 10 uM relative to control; details: values are per cent of control; in short: as §1
BT-549 = assay: Growth inhibition of human BT549 cells at 10 uM relative to control; details: values are per cent of control; in short: as §1
cells [5] = details: Homo sapiens, Cancer cell lines; remark: listed apart in the source
ACHN = assay: Growth inhibition of human ACHN cells at 10 uM relative to control; details: values are per cent of control; in short: as §1
HCT-15 = assay: Growth inhibition of human HCT15 cells at 10 uM relative to control; details: values are per cent of control; in short: as §1
SF-295 = assay: Growth inhibition of human SF295 cells at 10 uM relative to control; details: values are per cent of control; in short: as §1
[6] = Growth inhibition of human Hs 578T cells at 10 uM relative to control; details: values are per cent of control; in short: as §1
Melanoma cell = assay: cells; details: Homo sapiens

O=C(/C=C/c1cn(C/C=C/c2ccccc2)nn1)NO
growth, % of control at 10 µM (PC-3): 11%
growth, % of control at 10 µM (NCI-H322M): 9.59%
growth, % of control at 10 µM (HCT-116): -69%
growth, % of control at 10 µM (NCI-H23): 21.4%
growth, % of control at 10 µM (COLO 205): -75.7%
inhibition at 10 µM (cells [1]): -18%
growth, % of control at 10 µM (U-251): -89.9%
GI50 (TK-10 [2]): 495 nM
growth, % of control at 10 µM (SN12C): 25%
growth, % of control at 10 µM (HT-29): 12%
growth, % of control at 10 µM (OVCAR-4): 55.7%
growth, % of control at 10 µM (EKVX): 23.7%
growth, % of control at 10 µM (TK-10 [3]): -8.37%
growth, % of control at 10 µM (M14): 1.63%
growth, % of control at 10 µM (HOP-62): -31.7%
growth, % of control at 10 µM (SK-MEL-5): -79%
growth, % of control at 10 µM (A498): -74.4%
growth, % of control at 10 µM (IGROV-1): -13.8%
growth, % of control at 10 µM (NCI/ADR-RES): -14.2%
growth percent at 10 µM (cells [4]): -20%
growth, % of control at 10 µM (HL-60(TB)): -5.68%
growth, % of control at 10 µM (KM12): 8.61%
growth, % of control at 10 µM (Malme-3M): -28.7%
growth, % of control at 10 µM (MCF7): 13.6%
growth, % of control at 10 µM (SF-268): -0.08%
growth, % of control at 10 µM (CAKI-1): 7.42%
growth, % of control at 10 µM (BT-549): 43.3%
inhibition at 10 µM (cells [5]): 1%
growth, % of control at 10 µM (ACHN): -51.2%
growth, % of control at 10 µM (HCT-15): 9.7%
growth, % of control at 10 µM (SF-295): -55.5%
growth, % of control at 10 µM [6]: 26%
inhibition at 10 µM (Melanoma cell): -43%
